Experimental data as given in article PMC6096382 (Theranostics, 2018).

System: human sural nerve
Type: binding
Conditions: topical 100 µM on human nerve sections from multiple patients
How it was run: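 Human peripheral nerve from nerve-resection patients, cut as 10 µm unfixed sections, humidified 30 min. Test compound in 0.5X HBSS applied topically and incubated 30 min in a humidified chamber. Carboxyfluorescein served as the free-dye control. Sections were washed twice with 0.5X HBSS and once with PBS, then coverslipped and imaged at once on a dissecting scope or confocal (488 nm excitation, 515/25 nm emission, 10x air objective).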

carboxyfluorescein
binding of free dye control to human nerve: only weak non-specific binding
